{
  "source": "ChEMBL document CHEMBL4270565",
  "about": "“Design, synthesis and antimicrobial evaluation of propylene-tethered ciprofloxacin-isatin hybrids” (Eur J Med Chem, 2018)",
  "data": [
    {"test_system": "Pseudomonas aeruginosa", "assay": "Antibacterial activity against Pseudomonas aeruginosa ATCC 27853 after 18 to 24 hrs by two-fold serial dilution method", "format": "functional", "details": "not given", "how_it_was_run": "(§1)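 Agar two-fold dilution MIC. Compounds were dissolved in 0.1 N NaOH and water, then serially diluted in melted Mueller-Hinton agar, with top concentrations starting at 128. Plates were inoculated at about 10 cfu and incubated at 35 °C for 18–24 h. MIC was taken as the lowest concentration giving 90% inhibition of growth.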", "units": {"MIC90": "µg/mL"}, "values": [
      {"smiles": "CO/N=C1\\C(=O)N(CCCN2CCN(c3cc4c(cc3F)c(=O)c(C(=O)O)cn4C3CC3)CC2)c2ccc(C)cc21", "MIC90": 0.5}
    ]},
    {"test_system": "not listed separately", "assay": "Cytotoxicity against African green monkey Vero cells assessed as reduction in cell viability after 72 hrs by MTT assay", "format": "cell-based", "details": "chlorocebus sabaeus", "how_it_was_run": "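VERO cells were kept in MEM with Earle's salts and 10% FBS at 37 °C, 5% CO2. They were seeded in 96-well plates and allowed to recover for 24 h. Cells were then exposed to compounds in DMSO over a series from 1000 down to 4 for 72 h. Viability was read by MTT, and CC50 was calculated by Bliss analysis.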", "units": {"CC50 at 72 h": "µg/mL"}, "values": [
      {"smiles": "CO/N=C1\\C(=O)N(CCCN2CCN(c3cc4c(cc3F)c(=O)c(C(=O)O)cn4C3CC3)CC2)c2ccc(C)cc21", "CC50 at 72 h": 256}
    ]},
    {"test_system": "Enterococcus faecium", "assay": "Antibacterial activity against Enterococcus faecium 13-7 after 18 to 24 hrs by two-fold serial dilution method", "format": "functional", "details": "not given", "how_it_was_run": "as §1", "units": {"MIC90": "µg/mL"}, "values": [
      {"smiles": "CO/N=C1\\C(=O)N(CCCN2CCN(c3cc4c(cc3F)c(=O)c(C(=O)O)cn4C3CC3)CC2)c2ccc(C)cc21", "MIC90": 8}
    ]},
    {"test_system": "Enterococcus faecalis", "assay": "Potency index, ratio of levofloxacin MIC90 to compound MIC90 for Enterococcus faecalis ATCC 51299", "format": "functional", "details": "not given", "values": [
      {"smiles": "CO/N=C1\\C(=O)N(CCCN2CCN(c3cc4c(cc3F)c(=O)c(C(=O)O)cn4C3CC3)CC2)c2ccc(C)cc21", "Ratio": "2 - 64"}
    ]},
    {"test_system": "Staphylococcus epidermidis", "assay": "Potency index, ratio of levofloxacin MIC90 to compound MIC90 for methicillin-sensitive Staphylococcus epidermidis ATCC 12228", "format": "functional", "details": "not given", "values": [
      {"smiles": "CO/N=C1\\C(=O)N(CCCN2CCN(c3cc4c(cc3F)c(=O)c(C(=O)O)cn4C3CC3)CC2)c2ccc(C)cc21", "Ratio": "2 - 64"}
    ]},
    {"test_system": "Enterococcus faecium", "assay": "Antibacterial activity against Enterococcus faecium ATCC 700221 after 18 to 24 hrs by two-fold serial dilution method", "format": "functional", "details": "not given", "how_it_was_run": "as §1", "units": {"MIC90": "µg/mL"}, "values": [
      {"smiles": "CO/N=C1\\C(=O)N(CCCN2CCN(c3cc4c(cc3F)c(=O)c(C(=O)O)cn4C3CC3)CC2)c2ccc(C)cc21", "MIC90": 2}
    ]},
    {"test_system": "Escherichia coli", "assay": "Antibacterial activity against extended-spectrum beta-lactamase harboring Escherichia coli ATCC 35218 after 18 to 24 hrs by two-fold serial dilution method", "format": "functional", "details": "not given", "how_it_was_run": "(§2)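 Agar two-fold serial dilution in Mueller-Hinton agar. Strains came from the Chinese Center for Disease Control and Prevention. Compounds were dissolved in 0.1 N NaOH and water, then diluted in melted agar to final levels stepping down from 128. Plates were inoculated with bacterial cfu and incubated at 35 C for 18–24 h. MIC is the lowest concentration giving 90% growth inhibition.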", "units": {"MIC90": "µg/mL"}, "values": [
      {"smiles": "CO/N=C1\\C(=O)N(CCCN2CCN(c3cc4c(cc3F)c(=O)c(C(=O)O)cn4C3CC3)CC2)c2ccc(C)cc21", "MIC90": "≤ 0.03"}
    ]},
    {"test_system": "Klebsiella pneumoniae", "assay": "Antibacterial activity against extended-spectrum beta-lactamase deficient Klebsiella pneumoniae 15-2 after 18 to 24 hrs by two-fold serial dilution method", "format": "functional", "details": "not given", "how_it_was_run": "as §1", "units": {"MIC90": "µg/mL"}, "values": [
      {"smiles": "CO/N=C1\\C(=O)N(CCCN2CCN(c3cc4c(cc3F)c(=O)c(C(=O)O)cn4C3CC3)CC2)c2ccc(C)cc21", "MIC90": "≤ 0.03"}
    ]},
    {"test_system": "Staphylococcus epidermidis", "assay": "Antibacterial activity against methicillin-sensitive Staphylococcus epidermidis ATCC 12228 after 18 to 24 hrs by two-fold serial dilution method", "format": "functional", "details": "not given", "how_it_was_run": "as §1", "units": {"MIC90": "µg/mL"}, "values": [
      {"smiles": "CO/N=C1\\C(=O)N(CCCN2CCN(c3cc4c(cc3F)c(=O)c(C(=O)O)cn4C3CC3)CC2)c2ccc(C)cc21", "MIC90": 0.06}
    ]},
    {"test_system": "Stenotrophomonas maltophilia", "assay": "Antibacterial activity against Stenotrophomonas maltophilia ATCC 13636 after 18 to 24 hrs by two-fold serial dilution method", "format": "functional", "details": "not given", "how_it_was_run": "as §1", "units": {"MIC90": "µg/mL"}, "values": [
      {"smiles": "CO/N=C1\\C(=O)N(CCCN2CCN(c3cc4c(cc3F)c(=O)c(C(=O)O)cn4C3CC3)CC2)c2ccc(C)cc21", "MIC90": "≤ 0.03"}
    ]},
    {"test_system": "Staphylococcus epidermidis", "assay": "Antibacterial activity against methicillin-resistant Staphylococcus epidermidis 13-3 after 18 to 24 hrs by two-fold serial dilution method", "format": "functional", "details": "not given", "how_it_was_run": "as §2", "units": {"MIC90": "µg/mL"}, "values": [
      {"smiles": "CO/N=C1\\C(=O)N(CCCN2CCN(c3cc4c(cc3F)c(=O)c(C(=O)O)cn4C3CC3)CC2)c2ccc(C)cc21", "MIC90": 1}
    ]},
    {"test_system": "not listed separately", "assay": "Elimination half life in ICR mouse at 50 mg/kg, po administered as single dose by HPLC analysis", "format": "ADME, organism-based", "details": "in vivo, read-out: beta t1/2 (converted)", "units": {"half-life": "h"}, "values": [
      {"smiles": "CO/N=C1\\C(=O)N(CCCN2CCN(c3cc4c(cc3F)c(=O)c(C(=O)O)cn4C3CC3)CC2)c2ccc(C)cc21", "half-life": 3.3}
    ]},
    {"test_system": "Enterococcus faecalis", "assay": "Antibacterial activity against Enterococcus faecalis ATCC 29212 after 18 to 24 hrs by two-fold serial dilution method", "format": "functional", "details": "not given", "how_it_was_run": "as §1", "units": {"MIC90": "µg/mL"}, "values": [
      {"smiles": "CO/N=C1\\C(=O)N(CCCN2CCN(c3cc4c(cc3F)c(=O)c(C(=O)O)cn4C3CC3)CC2)c2ccc(C)cc21", "MIC90": 0.5}
    ]},
    {"test_system": "Klebsiella pneumoniae", "assay": "Antibacterial activity against extended-spectrum beta-lactamase harboring Klebsiella pneumoniae ATCC 700603 after 18 to 24 hrs by two-fold serial dilution method", "format": "functional", "details": "not given", "how_it_was_run": "as §2", "units": {"MIC90": "µg/mL"}, "values": [
      {"smiles": "CO/N=C1\\C(=O)N(CCCN2CCN(c3cc4c(cc3F)c(=O)c(C(=O)O)cn4C3CC3)CC2)c2ccc(C)cc21", "MIC90": 0.25}
    ]},
    {"test_system": "not listed separately", "assay": "Tmax in ICR mouse at 50 mg/kg, po administered as single dose by HPLC analysis", "format": "ADME, organism-based", "details": "in vivo", "how_it_was_run": "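Mice (3 per group), fasted overnight, given a single oral dose of 50 mg/kg as a suspension in 0.5% CMC. Jugular vein blood taken at 0.25, 0.5, 1, 2, 4, 6, 8 and 24 h. Serum proteins precipitated with acetonitrile and centrifuged; the dried supernatant was redissolved in acetonitrile for HPLC. PK parameters were derived directly from the concentration–time data.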", "units": {"Tmax": "h"}, "values": [
      {"smiles": "CO/N=C1\\C(=O)N(CCCN2CCN(c3cc4c(cc3F)c(=O)c(C(=O)O)cn4C3CC3)CC2)c2ccc(C)cc21", "Tmax": 1.2}
    ]},
    {"test_system": "Morganella morganii", "assay": "Antibacterial activity against Morganella morganii ATCC 25830 after 18 to 24 hrs by two-fold serial dilution method", "format": "functional", "details": "not given", "how_it_was_run": "as §1", "units": {"MIC90": "µg/mL"}, "values": [
      {"smiles": "CO/N=C1\\C(=O)N(CCCN2CCN(c3cc4c(cc3F)c(=O)c(C(=O)O)cn4C3CC3)CC2)c2ccc(C)cc21", "MIC90": "≤ 0.03"}
    ]},
    {"test_system": "Staphylococcus aureus", "assay": "Potency index, ratio of levofloxacin MIC90 to compound MIC90 for methicillin-sensitive Staphylococcus aureus ATCC 29213", "format": "functional", "details": "not given", "values": [
      {"smiles": "CO/N=C1\\C(=O)N(CCCN2CCN(c3cc4c(cc3F)c(=O)c(C(=O)O)cn4C3CC3)CC2)c2ccc(C)cc21", "Ratio": "2 - 64"}
    ]},
    {"test_system": "Klebsiella aerogenes", "assay": "Antibacterial activity against Enterobacter aerogenes ATCC 13048 after 18 to 24 hrs by two-fold serial dilution method", "format": "functional", "details": "not given", "how_it_was_run": "as §1", "units": {"MIC90": "µg/mL"}, "values": [
      {"smiles": "CO/N=C1\\C(=O)N(CCCN2CCN(c3cc4c(cc3F)c(=O)c(C(=O)O)cn4C3CC3)CC2)c2ccc(C)cc21", "MIC90": "≤ 0.03"}
    ]},
    {"test_system": "Staphylococcus aureus", "assay": "Potency index, ratio of ciprofloxacin MIC90 to compound MIC90 for methicillin-sensitive Staphylococcus aureus ATCC 29213", "format": "functional", "details": "not given", "values": [
      {"smiles": "CO/N=C1\\C(=O)N(CCCN2CCN(c3cc4c(cc3F)c(=O)c(C(=O)O)cn4C3CC3)CC2)c2ccc(C)cc21", "Ratio": "2 - 64"}
    ]}
  ]
}
